We go through one molecule from ChEMBL document CHEMBL4014308, “Amphiphilic Tobramycin-Lysine Conjugates Sensitize Multidrug Resistant Gram-Negative Bacteria to Rifampicin and Minocycline” (J Med Chem, 2017).

Experiment [1] in a line: Ratio of cytotoxic concentration against human JIMT1 cells to synergistic concentration for Pseudomonas aeruginosa PAO1 in presence of minocycline.
Experiment [2] concerns Pseudomonas aeruginosa. The experiment in a line: Potentiation of minocycline-induced antibacterial activity against multidrug/extremely drug-resistant/colistin-susceptible Pseudomonas aeruginosa isolate 101885 at 4 ug/ml after 18 hrs by checkerboard assay. The experiment is classed as functional. The gist of the method:
(§1)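 Checkerboard in Mueller-Hinton broth: antibiotic serially diluted along one axis and adjuvant along the other (10 × 7 matrix). Inoculum from a 0.5 McFarland saline suspension diluted 1:50 in MHB; 18 h at 37 °C, then plate read. MIC is the lowest concentration with no growth. FIC of each agent is its concentration in a no-growth well divided by its MIC alone; FIC index is the sum of both. FIC index ≤0.5 counts as synergy.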

Experiment [3] deals with Acinetobacter baumannii. The experiment in a line: Synergistic antibacterial activity against multidrug-resistant Acinetobacter baumannii 110193 after 18 hrs in presence of rifampicin by checkerboard assay. The experiment is classed as functional. To be noted: Acinetobacter baumannii, 110193, 18 h. The procedure, abridged:
(§2)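 Checkerboard in MHB with a 10 × 7 matrix: antibiotic serially diluted along one axis, adjuvant along the other. Inoculum was a 1:50 dilution of a 0.5 McFarland suspension, incubated 18 h at 37 °C and read on a plate reader. Each FIC is the concentration in a no-growth well divided by the MIC alone; FIC index is their sum, with ≤0.5 taken as synergy.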

The subject of experiment [4] is Acinetobacter baumannii. Nature of the experiment: Antibacterial activity against Acinetobacter baumannii isolate CAN-ICU 63169 after 18 hrs by microtiter dilution assay. Type of experiment: functional. To be noted: isolate CAN-ICU 63169, 18 h. The gist of the method:
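Broth microdilution per CLSI. Overnight culture adjusted to 0.5 McFarland in saline, diluted 1:50 in Mueller-Hinton broth, and added to an equal volume of 2-fold serial compound dilutions in MHB. Incubated 18 h at 37 °C. MIC taken as the lowest concentration with no visible growth.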

The subject of experiment [5] is Enterobacter cloacae. The experiment in a line: Potentiation of minocycline-induced antibacterial activity against multidrug-resistant Enterobacter cloacae 117029 at 4 ug/ml after 18 hrs by checkerboard assay. Type of experiment: functional. The procedure, abridged:
as §1

Experiment [6] concerns Pseudomonas aeruginosa. The experiment in a line: Potentiation of minocycline-induced antibacterial activity against multidrug/extremely drug-resistant/colistin-susceptible Pseudomonas aeruginosa isolate 101885 assessed as fold reduction in minocycline MIC at 4 ug/ml after 18 hrs by checkerboard assay relative to control. The experiment is classed as functional. The gist of the method:
(§3)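 Checkerboard in Mueller-Hinton broth, 10 × 7 matrix, with the adjuvant held at 4 µg/mL. Inoculum from a 0.5 McFarland suspension diluted 1:50; 18 h at 37 °C. Antibiotic MIC (lowest concentration with no growth) with adjuvant is compared with the antibiotic MIC alone, giving a fold reduction.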

Experiment [7] has as its system Pseudomonas aeruginosa. Nature of the experiment: Potentiation of minocycline-induced antibacterial activity against multidrug/extremely drug-resistant/colistin-resistant Pseudomonas aeruginosa isolate 101243 assessed as fold reduction in minocycline MIC at 4 ug/ml after 18 hrs by checkerboard assay relative to control. The experiment is classed as functional. The procedure, abridged:
as §3

Experiment [8] has as its system Pseudomonas aeruginosa. Nature of the experiment: Antibacterial activity against gentamicin/tobramycin-resistant Pseudomonas aeruginosa isolate CANWARD-2011 96846 after 18 hrs by microtiter dilution assay. To be noted: isolate CANWARD-2011 96846, 18 h. The experiment is classed as functional. The procedure, abridged: (§4)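 Broth microdilution following CLSI guidelines. An overnight culture was adjusted to 0.5 McFarland in saline, then diluted 1:50 in Mueller-Hinton broth. This inoculum was added in equal volume to 2-fold serial dilutions of agent in MHB and incubated 18 h at 37 °C. MIC was the lowest concentration with no visible growth.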

Experiment [9] has as its system Pseudomonas aeruginosa. Nature of the experiment: Synergistic antibacterial activity against Pseudomonas aeruginosa PAO1 after 18 hrs in presence of moxifloxacin by checkerboard assay. Type of experiment: functional. To be noted: PAO1, 18 h. The gist of the method: (§5)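 Checkerboard in MHB: antibiotic diluted along one axis and adjuvant along the other (10 × 7 matrix). Inoculum was a 1:50 dilution in MHB of a 0.5 McFarland saline suspension; incubated 18 h at 37 °C. Each FIC = concentration in the no-growth well divided by the MIC alone; FIC index = sum of both FICs. ≤0.5 synergy, 0.5–4 no interaction, ≥4 antagonism.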

Experiment [10] relates to Pseudomonas aeruginosa. The experiment in a line: Potentiation of rifampicin-induced antibacterial activity against multidrug/extremely drug-resistant/colistin-susceptible Pseudomonas aeruginosa isolate 100036 at 4 ug/ml after 18 hrs by checkerboard assay. Type of experiment: functional. The procedure, abridged:
as §1

A further experiment has as its system Escherichia coli. The experiment in a line: Antibacterial activity against gentamicin/tobramycin/ciprofloxacin-resistant Escherichia coli isolate CANWARD-2011 97615 harboring AAC3-2A after 18 hrs by microtiter dilution assay. The experiment is classed as functional. Conditions: isolate CANWARD-2011 97615, 18 h. The gist of the method:
as §4

The subject of experiment [11] is Pseudomonas aeruginosa. Nature of the experiment: Potentiation of minocycline-induced antibacterial activity against multidrug/extremely drug-resistant/colistin-susceptible Pseudomonas aeruginosa isolate P259-96918 assessed as fold reduction in minocycline MIC at 4 ug/ml after 18 hrs by checkerboard assay relative to control. The experiment is classed as functional. The gist of the method: as §3

For experiment [12], the system named is Pseudomonas aeruginosa. Nature of the experiment: Potentiation of minocycline-induced antibacterial activity against multidrug/extremely drug-resistant/colistin-susceptible Pseudomonas aeruginosa isolate P262-101856 assessed as fold reduction in minocycline MIC at 4 ug/ml after 18 hrs by checkerboard assay relative to control. The experiment is classed as functional. The procedure, abridged: as §3

For experiment [13], the system named is Pseudomonas aeruginosa. The experiment in a line: Synergistic antibacterial activity against Pseudomonas aeruginosa PAO1 after 18 hrs in presence of gentamicin by checkerboard assay. Type of experiment: functional. Conditions: PAO1, 18 h. The gist of the method: as §5
Experiment [14] has as its system Pseudomonas aeruginosa. Nature of the experiment: Potentiation of rifampicin-induced antibacterial activity against multidrug/extremely drug-resistant/colistin-susceptible Pseudomonas aeruginosa isolate 100036 assessed as fold reduction in rifampicin MIC at 4 ug/ml after 18 hrs by checkerboard assay relative to control. The experiment is classed as functional. The procedure, abridged:
as §3

Experiment [15] concerns Pseudomonas aeruginosa. The experiment in a line: Potentiation of minocycline-induced antibacterial activity against multidrug/extremely drug-resistant/colistin-susceptible Pseudomonas aeruginosa isolate P262-101856 at 4 ug/ml after 18 hrs by checkerboard assay. The experiment is classed as functional. The gist of the method:
as §1

Experiment [16] relates to Pseudomonas aeruginosa. The experiment in a line: Potentiation of rifampicin-induced antibacterial activity against multidrug/extremely drug-resistant/colistin-susceptible Pseudomonas aeruginosa isolate P259-96918 assessed as fold reduction in rifampicin MIC at 4 ug/ml after 18 hrs by checkerboard assay relative to control. The experiment is classed as functional. The procedure, abridged:
as §3

The subject of experiment [17] is Acinetobacter baumannii. Nature of the experiment: Synergistic antibacterial activity against multidrug-resistant Acinetobacter baumannii AB031 after 18 hrs in presence of rifampicin by checkerboard assay. The experiment is classed as functional. Conditions: AB031, 18 h. The procedure, abridged:
as §2

Experiment [18] relates to Pseudomonas aeruginosa. The experiment in a line: Induction of cytoplasmic membrane depolarization in Pseudomonas aeruginosa PAO1 up to 1200 secs by diSC3-5 staining based fluorescence assay. Type of experiment: functional. The gist of the method: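 Mid-log PAO1 washed in 5 mM HEPES pH 7.4 with 20 mM glucose and resuspended to OD600 0.05. Cells were loaded with 0.2 mM EDTA and 0.4 µM diSC3-5 for 2 h at 37 °C in the dark, then equilibrated with 100 mM KCl for 30 min. Agent was added and fluorescence followed at 622/670 nm; agents tested at 32 µg/mL.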

The test system of experiment [19] is Enterobacter cloacae. Nature of the experiment: Synergistic antibacterial activity against multidrug-resistant Enterobacter cloacae 117029 after 18 hrs in presence of minocycline by checkerboard assay. Type of experiment: functional. To be noted: Enterobacter cloacae, 117029, 18 h. The procedure, abridged: as §2
Experiment [20] concerns Pseudomonas aeruginosa. Nature of the experiment: Potentiation of rifampicin-induced antibacterial activity against Pseudomonas aeruginosa PAO750 harboring RND efflux pump/OpmH deletion mutant after 18 hrs by checkerboard assay. Type of experiment: functional. The procedure, abridged: as §1
The subject of experiment [21] is Pseudomonas aeruginosa. The experiment in a line: Synergistic antibacterial activity against Pseudomonas aeruginosa PAO1 after 18 hrs in presence of trimethoprim by checkerboard assay. Type of experiment: functional. To be noted: PAO1, 18 h. The procedure, abridged: as §5
The test system of experiment [22] is Acinetobacter baumannii. Nature of the experiment: Potentiation of rifampicin-induced antibacterial activity against multidrug-resistant Acinetobacter baumannii AB031 at 4 ug/ml after 18 hrs by checkerboard assay. Type of experiment: functional. The procedure, abridged: as §1
The subject of experiment [23] is Pseudomonas aeruginosa. The experiment in a line: Synergistic antibacterial activity against Pseudomonas aeruginosa PAO1 after 18 hrs in presence of minocycline by checkerboard assay. The experiment is classed as functional. Conditions: PAO1, 18 h. The gist of the method:
as §5

As to `Cl.Cl.Cl.Cl.Cl.Cl.Cl.NCCCC[C@H](N)C(=O)N(CCCCCCCCCCCCO[C@@H]1[C@@H](O[C@H]2O[C@H](CO)[C@@H](O)[C@H](N)[C@H]2O)[C@H](N)C[C@H](N)[C@H]1O[C@H]1O[C@H](CN)[C@@H](O)C[C@H]1N)Cc1c2ccccc2c(Cl)c2ccccc12`, the Ratio in [1] came out at 6. For the same molecule, the “fractional inhibitory concentration index (FICI)” value stood at 0.156 in the experiment on Pseudomonas aeruginosa [2]; 0.062 with Enterobacter cloacae [5]; 0.079 in the experiment on Pseudomonas aeruginosa [10]; 0.133 in the experiment on Pseudomonas aeruginosa [15]; 0.156 with Pseudomonas aeruginosa [20]; 0.09 in the experiment with Acinetobacter baumannii [22]. The MIC in the experiment with Acinetobacter baumannii [3] came to 1 µg/mL; against Acinetobacter baumannii [4], 128 µg/mL; with Pseudomonas aeruginosa [8], 32 µg/mL; in the experiment on Pseudomonas aeruginosa [9], 2 µg/mL; in the experiment on Escherichia coli it was 32 µg/mL; with Pseudomonas aeruginosa [13], 4 µg/mL. For the same molecule, the MIC with Acinetobacter baumannii [17] worked out at 1 µg/mL; with Enterobacter cloacae [19], 8 µg/mL; in the experiment on Pseudomonas aeruginosa [21], 2 µg/mL; with Pseudomonas aeruginosa [23], 1 µg/mL. In addition, the “fold change (FC)” value in the experiment on Pseudomonas aeruginosa [6] turned out to be 16; in the experiment on Pseudomonas aeruginosa [7], 4; with Pseudomonas aeruginosa [11], 64; in the experiment with Pseudomonas aeruginosa [12], 128; in the experiment with Pseudomonas aeruginosa [14], 128; in the experiment with Pseudomonas aeruginosa [16], 256. In addition, the Activity result with Pseudomonas aeruginosa [18] is “Dose-dependent effect”.

A word on the MIC: it is the smallest concentration in the dilution series that meets the test's criterion for growth inhibition.
